Rows were chosen to be rich in hits. Some 4.1% of all compounds tested hit in one or more screens of this group.
XBP1 UPR activ: activators of adaptive arm of unfolded protein response (XBP1); CHO-XBP1 luciferase reporter, IRE1-XBP1 UPR activation, luminescence; percent of tunicamycin response, DMSO as zero; activation, % at 20 µM; 330,000 compounds, 0.33% hits; AID 463104;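 active means versus positive control, 20 µM dose yields 30% or more activation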;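 further: 100% = tunicamycin at 10 µg/mL and 0% = DMSO only wells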
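Material: CHO-XBP1 cells stably carrying IRE1-XBP1-driven luciferase reporter | Medium: F12 with 10% serum | Compound dosing: 20 µM single concentration, DMSO 1% | Incubation: Overnight seeding at 37 °C, 6 h compound treatment at 37 °C | Detection: Steady-Glo luminescence read | Read-out basis: % activation of reporter signal versus tunicamycin and DMSO controls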
CHOP UPR activ: activators of apoptotic arm of unfolded protein response (CHOP) | CHO-CHOP luciferase reporter, UPR activation, luminescence; percent of tunicamycin response over DMSO baseline | activation, % at 10 µM | 330,000 compounds, 0.34% hits | AID 449763;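 active means at 10 µM dose, activation of 40% or more, normalized to positive control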;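 further: 100% = tunicamycin at 10 µg/mL and 0% = DMSO alone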
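assay system = CHO CHOP reporter cells | amount = 500 CHO-CHOP cells per well | buffer or medium = F12 with 10% FBS | incubation = 16-18 h cell attachment, then 6 h compound exposure, 37 °C | detection = luminescence read with Steady-Glo | read-out = percent activation relative to tunicamycin control | controls = tunicamycin high control, DMSO low control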
UBC13 inh: blocks human UBC13 polyubiquitin chain formation | P61088 | 330,000 compounds, 0.47% hits | inhibition, % at 20 µM | TR-FRET; in the data active means inhibition above about 45%, passing the limit was not always enough
Target sequence (P61088 whole entry, looked up): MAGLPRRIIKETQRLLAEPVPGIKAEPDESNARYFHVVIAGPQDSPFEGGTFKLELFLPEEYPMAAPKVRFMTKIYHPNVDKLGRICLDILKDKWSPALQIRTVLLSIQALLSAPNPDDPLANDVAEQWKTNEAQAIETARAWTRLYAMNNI
Mdm2-MdmX inh: inhibitors of human Mdm2/MdmX interaction; O15151+Q00987; SaOS-2 split-luciferase Mdm2/MdmX complementation, luminescence; inhibition, % at 8 µM; 330,000 compounds, 3% hits;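 active means inhibition of at least 50% at 8 µM in the primary screen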
Apaf-1 inh: inhibitors of human Apaf-1 apoptosome; AID 489030; reconstituted apoptosome caspase-3 activity, DEVD-Rh110 fluorescence; 330,000 compounds, 0.71% hits; inhibition, % at 20 µM; O14727; active means inhibition of at least 40% at 20 µM;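 further: plate controls were DMSO wells for no effect and DEVD-CHO caspase inhibitor wells for full effect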
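detection = Rh110 fluorescence intensity | test system = biochemical Apaf-1 apoptosome reconstitution | also added = cytochrome c and DEVD-Rh110 substrate | schedule = 30 min plus 50 min, RT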
Casp3 UBC13 ctr: caspase-3 inhibition (UBC13 counter-screen); shares compounds with UBC13 inh; Recombinant caspase-3, Caspase-Glo 3/7 luminescence, 60 min; inhibition, % at 20 µM; 1,400 compounds, 4% hits;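 active means mean inhibition across replicates above about 26%, limit read from the data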;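 further: plate controls were DMSO with caspase-3 for no effect and DMSO wells lacking enzyme for full effect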
Target sequence (P42574 whole entry, looked up): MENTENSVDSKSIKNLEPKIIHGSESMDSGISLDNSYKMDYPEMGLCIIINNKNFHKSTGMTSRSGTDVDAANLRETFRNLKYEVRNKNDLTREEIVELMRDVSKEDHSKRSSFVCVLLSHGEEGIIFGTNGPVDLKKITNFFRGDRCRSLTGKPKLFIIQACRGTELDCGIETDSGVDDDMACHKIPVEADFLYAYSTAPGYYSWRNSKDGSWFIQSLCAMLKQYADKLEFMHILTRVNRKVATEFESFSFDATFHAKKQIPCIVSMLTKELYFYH
UBC13 conf: human UBC13 polyubiquitin inhibition, confirmed | shares compounds with UBC13 inh | UBC13 polyubiquitination, TR-FRET, biochemical | inhibition, % at 10 µM | 1,400 compounds, 68% hits | AID 488859; in the data active means inhibition above about 45%
Mdm2 MdmX conf: confirmation of human Mdm2/MdmX interaction inhibitors | shares compounds with Mdm2-MdmX inh | Mdm2-MdmX binding, luminescent assay | inhibition, % at 8 µM | 10,000 compounds, 55% hits | AID 489028; in the data active means inhibition above about 40%
FLuc counter: inhibits full-length luciferase, flagging false Mdm2/MdmX hits; shares compounds with Mdm2-MdmX inh; SaOS-2 full-length luciferase counterscreen, luminescence; inhibition, % at 8 µM; 6,200 compounds, 77% hits; AID 504607;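 active means mean inhibition at 8 µM reaching about 37%, which flags the compound as non-specific, limit read from the data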;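 further: p53-null SaOS-2 cells with luciferase driven by a doxycycline-inducible promoter; compound on cells about two nights before reading with doxycycline added after day one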
Apaf-1 inh conf: Apaf-1 inhibition, single-dose confirmed. reconstituted apoptosome, caspase-3 DEVD-Rh110 fluorescence. 1,800 compounds, 25% hits. AID 504614. shares compounds with Apaf-1 inh. inhibition, % at 20 µM;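 active means mean inhibition of at least 40% at 20 µM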;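 further: plate controls were DMSO wells for no effect and DEVD-CHO caspase inhibitor control wells for full effect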
Rh110 quench: Rh110 signal interference in Apaf-1 inhibitor counter-screen. shares compounds with Apaf-1 inh. Rh110 fluorescence interference, quenched caspase reaction. activation (fluorescence interference), % at 20 µM. 1,800 tested, under 10 active. AID 504615;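 active means signal rise of 40% or more at 20 µM, treated as a fluorescence artifact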
Apaf1 inh interf: shows fluorescence interference in the Apaf-1 inhibitor assay format | shares compounds with Apaf-1 inh | fluorescence interference counterscreen, Apaf-1 assay format | IC50, µM | 460 tested, under 10 active; call rule not given here
* hit, by the source's call; . = no result shown.

SMILES | XBP1 UPR activ | CHOP UPR activ | UBC13 inh | Mdm2-MdmX inh | Apaf-1 inh | Casp3 UBC13 ctr | UBC13 conf | Mdm2 MdmX conf | Apaf-1 inh conf | Rh110 quench | others
CNC[C@H]1Oc2ccc(NC(=O)Nc3ccc4c(c3)OCO4)cc2C(=O)N([C@H](C)CO)C[C@@H]1C | 1 | 1 | 21 | -36 | 12 | . | . | . | . | .
COC(=O)c1ccccc1S(=O)(=O)N1CCC(C(=O)N2CCC2)CC1 | -2 | -2 | 79* | 6 | 55* | 0 | 64* | . | 27 | -1
CCc1ccc(CN2CCCC(CCC(=O)N3CCN(c4ccccn4)CC3)C2)o1 (stereo unspecified) | -1 | -2 | 4 | 15 | 9 | . | . | . | . | .
COc1cccc(-c2sc3ccc(OC)cc3c2-c2ccc(OCCN(C)C)cc2)c1 | 25 | 3 | 84* | 99* | 75* | 0 | 90* | 30 | 23 | 20
CC(C)(C)OC(=O)NN1CC(=O)N2[C@@H](Cc3c([nH]c4ccccc34)C2(C)C)C1=O | -2 | 2 | 0 | -9 | -2 | . | . | . | . | .
C#CCOCCOCCOCCNc1nc(N2CCN(C(=O)[C@H](Cc3cc4ccccc4[nH]3)n3cc([C@@H](N)C(C)CC)nn3)CC2)nc(N2CCN(C(=O)[C@H](CCCCN)n3cc([C@@H](N)CC(C)C)nn3)CC2)n1 (stereo partly specified) | -5 | 0 | 98* | -27 | 41* | -2 | 116* | . | 7 | 7
COc1cccc(CNC(=O)CCCn2c(=S)[nH]c3cc4c(cc3c2=O)OCO4)c1 | -3 | -1 | 7 | 25 | 10 | . | . | . | . | .
COc1ccc(C(CNC(=O)COc2c(C)cc(C)cc2C)N2CCOCC2)cc1 (stereo unspecified) | -2 | 0 | 51* | -15 | 66* | -1 | 29 | . | 45* | 7 | Apaf1 inh interf=>100
N/C(=N\c1nc2ccccc2o1)NC(=O)c1ccc(Cl)cc1 | 2 | 1 | -14 | 23 | 4 | . | . | . | . | .
C#CCOCCOCCOCCNc1nc(N2CCN(C(=O)[C@H](Cc3cc4ccccc4[nH]3)n3cc([C@@H](N)CC(C)C)nn3)CC2)nc(N2CCN(C(=O)[C@H](Cc3cc4ccccc4[nH]3)n3cc([C@@H](N)CC(C)C)nn3)CC2)n1 | 0 | 0 | 106* | 4 | 71* | -1 | 105* | . | 25 | 20
CN(C)CCOc1ccc(-c2c(-c3ccsc3)sc3ccccc23)cc1 | 15 | 3 | 78* | 93* | 71* | 0 | 74* | 33 | 24 | 13
CCN1CCN(Cc2ccc(NC(=O)c3ccc(C)c(NC(=O)C(=O)c4c[nH]c5ccccc45)c3)cc2C(F)(F)F)CC1 | 17 | 25 | 53* | 100* | 74* | -5 | 96* | 93* | 35 | 1 | FLuc counter=31
COc1ccc2cc3c(N)c(C(=O)N4CCCC4)sc3nc2c1 | 4 | 5 | 7 | -46 | 4 | . | . | . | . | .
COc1ccc(C(=O)/C=C2\Sc3ccccc3N2C)cc1 | 3 | 3 | -6 | -179 | 22 | . | . | . | . | .
CCO[C@H]1OC(C(=O)NCc2nc3ccccc3[nH]2)=C[C@@H](c2ccccc2)[C@@H]1CCCO | 1 | 1 | 6 | -5 | 7 | . | . | . | . | .
N=c1n(CC(=O)c2ccc(Br)cc2)c2ccccc2n1Cc1ccccc1 | 20 | 7 | 57* | 97* | 53* | -3 | 61* | 75* | -34 | 19 | FLuc counter=55*
COC(=O)C1=C(C)N(Cc2ccccc2)C(=NCc2cccc(C(F)(F)F)c2)N[C@H]1c1cccc(C(F)(F)F)c1 | -7 | 35 | 90* | 100* | 74* | 4 | 94* | 100* | 33 | 12 | FLuc counter=49*
CN(C)CCCn1c(SCC(=O)Nc2nc(-c3cccc(Br)c3)cs2)nc2ccccc2c1=O | 9 | 3 | 116* | 100* | 29 | 2 | 134* | 56* | . | . | FLuc counter=115*
Cc1noc(/C=C/c2cccs2)c1S(=O)(=O)N1CCC(C(=O)NCCCN2CCC(C)CC2)CC1 | 0 | -1 | 49* | 24 | 40* | 0 | 18 | . | 16 | 7
O=c1[nH]c(-c2ccccc2)nn1-c1ccc(Br)cc1Br | -4 | 0 | -4 | -8 | 9 | . | . | . | . | .
CSc1ccc(/C=C(/NC(=O)c2ccccc2)C(=O)NCCN2CCOCC2)cc1 | -3 | 1 | -1 | 13 | -8 | . | . | . | . | .
C#CCOCCOCCOCCNc1nc(N2CCN(C(=O)CCCCCCCCCCNC(=O)Cn3cc(CCCCCN)nn3)CC2)nc(N2CCN(C(=O)CCCCCCCCCCNC(=O)[C@H]([C@@H](C)CC)n3cc(CCCCCN)nn3)CC2)n1 | 14 | -1 | 124* | 100* | 74* | -2 | 123* | 21 | 58* | 5 | Apaf1 inh interf=>100
COc1ccc(C[C@H]2CN3C(=NC[C@@H]3Cc3ccc(O)cc3)N2C[C@H](C)NC(=O)c2ccc(C)c(Br)c2)cc1 | 4 | -1 | 59* | 86* | 28 | -1 | 52* | 36 | . | .
CCN(CC)CCOC(=O)c1ccc(N/C=C(/C#N)c2nc(-c3cc4ccccc4oc3=O)cs2)cc1 | 0 | 4 | 114* | 29 | 54* | 1 | 132* | . | 61* | 9 | Apaf1 inh interf=>100
N#Cc1c(N)n(CCOC(=O)c2cccc([N+](=O)[O-])c2)c2nc3ccccc3nc12 | 0 | 2 | -29 | -2 | 17 | . | . | . | . | .
CCOc1ccc(C(=O)Nc2sc3c(c2C(=O)OC)CC(C)(C)NC3(C)C)cc1 | 2 | 1 | 52* | 78* | 41* | -1 | 24 | 48* | 9 | 12 | FLuc counter=60*
O=C(c1ccccc1)N1CCN(c2ncnc3c2cnn3-c2ccccc2)CC1 | -1 | 2 | 12 | -28 | 1 | . | . | . | . | .

High-throughput results as filed in PubChem BioAssay.
